Data as given in ChEMBL document CHEMBL1155099, “Natural products in parallel synthesis: triazole libraries of nonactic acid” (2008).
The source made the active and inactive calls.

Assays:
Format in all cases: functional, organism-based
Pseudomonas aeruginosa = test: Antibacterial activity against Pseudomonas aeruginosa at 1 mM by almar blue dye reduction assay
Summary of the method: (§1)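 Single-point primary screen at 1 mM using Alamar Blue dye reduction as the growth read-out.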

Bacillus subtilis = test: Antibacterial activity against Bacillus subtilis at 1 mM by almar blue dye reduction assay; summary of the method: as §1
Candida albicans = test: Antifungal activity against Candida albicans at 1 mM by almar blue dye reduction assay; summary of the method: as §1
Bacillus cereus = test: Antibacterial activity against Bacillus cereus at 1 mM by almar blue dye reduction assay; summary of the method: as §1
Saccharomyces cerevisiae = test: Antifungal activity against Saccharomyces cerevisiae at 1 mM by almar blue dye reduction assay; summary of the method: as §1
Staphylococcus aureus = test: Antibacterial activity against Staphylococcus aureus at 1 mM by almar blue dye reduction assay; summary of the method: as §1
Escherichia coli = test: Antibacterial activity against Escherichia coli at 1 mM by almar blue dye reduction assay; summary of the method: as §1
Bacillus anthracis = test: Antibacterial activity against Bacillus anthracis at 1mM by almar blue dye reduction assay
Cryptococcus neoformans = test: Antifungal activity against Cryptococcus neoformans at 1 mM by almar blue dye reduction assay; summary of the method: as §1

Measured: Activity

COCCNCC#Cc1cn([C@H](C)C[C@@H]2CC[C@H]([C@@H](C)C(=O)N3CCN(CC4CCCO4)CC3)O2)nn1 (some centres not stated)
inactive: all assays above

C[C@H](C[C@@H]1CC[C@H]([C@@H](C)C(=O)N2CCN(CC3CCCO3)CC2)O1)n1cc(C#CCc2ccccc2)nn1 (some centres not stated)
inactive: all assays above

C[C@H](C[C@@H]1CC[C@H]([C@@H](C)C(=O)N2CCCC2)O1)n1cc(C#Cc2ccc(C(F)(F)F)cc2)nn1
inactive: all assays above

CCN(CC)C(=O)[C@H](C)[C@H]1CC[C@@H](C[C@@H](C)n2cc(C#CCOc3ccc(Br)cc3)nn2)O1
inactive: all assays above

COc1cccc(OCC#Cc2cn([C@H](C)C[C@@H]3CC[C@H]([C@@H](C)C(=O)NC(C)C)O3)nn2)c1OC
inactive: all assays above

C[C@H](C[C@@H]1CC[C@H]([C@@H](C)C(=O)N2CCN(CC3CCCO3)CC2)O1)n1cc(C#Cc2ccc(Oc3ccccc3)cc2)nn1 (some centres not stated)
inactive: all assays above

CCCCN(CC#Cc1cn([C@H](C)C[C@@H]2CC[C@H]([C@@H](C)C(=O)N(CC)CC)O2)nn1)CCCC
inactive: all assays above

COc1ccc(OCC#Cc2cn([C@H](C)C[C@@H]3CC[C@H]([C@@H](C)C(=O)NC(C)C)O3)nn2)cc1
inactive: all assays above

C[C@H](C[C@@H]1CC[C@H]([C@@H](C)C(=O)N2CCCC2)O1)n1cc(C#CCN2CCOCC2)nn1
inactive: all assays above

CCCCN(CC#Cc1cn([C@H](C)C[C@@H]2CC[C@H]([C@@H](C)C(=O)NC(C)C)O2)nn1)CCCC
inactive: all assays above

CC(C)NC(=O)[C@H](C)[C@H]1CC[C@@H](C[C@@H](C)n2cc(C#CCCCC#N)nn2)O1
inactive: all assays above

CC(C)NC(=O)[C@H](C)[C@H]1CC[C@@H](C[C@@H](C)n2cc(C#CCN(C)C)nn2)O1
inactive: all assays above

C[C@H](C[C@@H]1CC[C@H]([C@@H](C)C(=O)N(C)Cc2ccccc2)O1)n1cc(C#CCOc2ccccc2)nn1
inactive: all assays above

CCCNC(=O)NCC#Cc1cn([C@H](C)CC2CCC([C@@H](C)C(=O)N(C)Cc3ccccc3)O2)nn1 (single isomer, unassigned)
inactive: all assays above

CC(C)NC(=O)[C@H](C)[C@H]1CC[C@@H](C[C@@H](C)n2cc(C#CCOc3ccc(Br)cc3)nn2)O1
inactive: all assays above

C[C@H](C[C@@H]1CC[C@H]([C@@H](C)C(=O)N2CCN(CC3CCCO3)CC2)O1)n1cc(C#CCC2CCCC2)nn1 (some centres not stated)
inactive: all assays above

Cc1cccc(NC(=O)NCC#Cc2cn([C@H](C)CC3CCC([C@@H](C)C(=O)NC(C)C)O3)nn2)c1 (single isomer, unassigned)
inactive: all assays above

COCC#Cc1cn([C@H](C)C[C@@H]2CC[C@H]([C@@H](C)C(=O)NC(C)C)O2)nn1
inactive: all assays above

CC(C)NC(=O)[C@H](C)[C@H]1CC[C@@H](C[C@@H](C)n2cc(C#Cc3ccc(C(F)(F)F)cc3)nn2)O1
inactive: all assays above

CCN(CC)C(=O)[C@H](C)[C@H]1CC[C@@H](C[C@@H](C)n2cc(C#Cc3cccc4ccccc34)nn2)O1
inactive: all assays above

CCN(CC)C(=O)[C@H](C)[C@H]1CC[C@@H](C[C@@H](C)n2cc(C#CC3=CCCCC3)nn2)O1
inactive: all assays above

COc1cccc(OCC#Cc2cn([C@H](C)C[C@@H]3CC[C@H]([C@@H](C)C(=O)N4CCN(CC5CCCO5)CC4)O3)nn2)c1OC (some centres not stated)
inactive: all assays above

CCN(CC)C(=O)[C@H](C)[C@H]1CC[C@@H](C[C@@H](C)n2cc(C#CCN3CCC(c4ccccc4)CC3)nn2)O1
inactive: all assays above
